Measurements collected from several papers.
Protocols differ between the studies behind these lines.
Target: Mitogen-activated protein kinase 8 (MAPK8, Homo sapiens, UniProt P45983)

Compound | read-out | action | method | tested at | quantity | result
CN1CCC2(CC1)NC(=O)c1c(c3ccc(Cl)c(Cl)c3n1C)C2C#N (racemic) | thermal stability | – | DSF | 10 µM | ΔTm | 0 °C
CC(C)(O)c1cncc(-c2nc3ccc(F)cc3n2C2CC2)c1 | cell-free assay | – | competition with immobilised ligand | 1 µM | remaining binding | 100%
Cc1cnc(NC2CCOCC2)nc1-n1cnc(C(=O)NC(CN)c2cc(F)cc(Cl)c2)c1 (stereo not drawn) | enzyme activity | inhibitor | radiometric | 1 µM | remaining activity | 56%
NS(=O)(=O)c1cc(NC(=O)C2(c3ccccc3Cl)CC2)ccc1Oc1cccc(Cl)c1 | cell-free assay | – | competition with immobilised ligand | 1 µM | remaining binding | 100%
CCN1CCC2(CC1)NC(=O)c1c(c3ccc(Cl)c(Cl)c3n1C)C2C#N (racemic) | thermal stability | – | DSF | 10 µM | ΔTm | 0.6 °C
CC(=O)C1=C(C)N(c2cccc(C(F)(F)F)c2)C(=O)N[C@@H]1c1ccc(C#N)nc1 | cell-free assay | – | competition with immobilised ligand | 1 µM | remaining binding | 100%
CC(C)(C)c1nc(-c2cccc(NS(=O)(=O)c3c(F)cccc3F)c2F)c(-c2ccnc(N)n2)s1 | enzyme activity | inhibitor | radiometric | 1 µM | remaining activity | 89%
Cc1ccc(C(=O)Nc2ccc(CN3CCN(C)CC3)c(C(F)(F)F)c2)cc1C#Cc1cnc2cccnn12 | enzyme activity | inhibitor | – | 23.5 nM | remaining activity | 82%
Oc1cccc(-c2nc(N3CCOCC3)c3oc4ncccc4c3n2)c1 | enzyme activity | inhibitor | – | 10 µM | remaining activity | 102%
Nc1nc(Nc2ccccc2)sc1C(=O)c1c(F)cccc1F | enzyme activity | inhibitor | – | 10 µM | remaining activity | 75%
FC(F)(F)Oc1cccc(-c2cnc3ccc(-c4ccncc4)nn23)c1 | enzyme activity | inhibitor | radiometric | 1 µM | activity vs control | 91%
CCC1(CC)NC(=O)c2c(c3ccc(Cl)c(Cl)c3n2C)C1C#N (stereo not drawn) | thermal stability | – | DSF | 10 µM | ΔTm | 0.3 °C
N#CC(c1ccnc(NCCc2cccnc2)n1)c1nc2ccccc2s1 (stereo not drawn) | enzyme activity | inhibitor | – | 0.5 µM | remaining activity | 87.6%
C=CC(=O)Nc1cc(Nc2nccc(Nc3cc(Cl)c(F)cc3C(C)(C)O)n2)c(OC)cc1N1CC[C@@H](N(C)C)C1 | enzyme activity | inhibitor | – | 1 µM | inhibition | -3%
Cn1c2c(Cl)c(Cl)ccc2c2cn[nH]c(=O)c21 | thermal stability | – | DSF | 10 µM | ΔTm | -0.3 °C
O=C(Nc1cnn(-c2csc(C(=O)NC3COC3)c2)c1)Nc1ccccc1Cl | enzyme activity | inhibitor | – | 5 µM | remaining activity | 57.6%
Nc1nc(NC2CCCCC2)sc1C(=O)c1ccccc1 | enzyme activity | inhibitor | – | 10 µM | remaining activity | 60%
CN([C@@H]1CCc2c(CC(=O)O)c3ccccc3n2C1)S(=O)(=O)c1ccc(F)cc1 | cell-free assay | – | competition with immobilised ligand | 1 µM | remaining binding | 77%

Compound | read-out | action | method | tested at | quantity | result
CN1CC(Oc2cnc(C#N)cc2-c2ccn3nc(NC(=O)C4CC4)cc3c2)C1 | enzyme activity | inhibitor | – | 1 µM | inhibition | -4%
COc1cc(-c2cc(-c3ccc(N4CCNCC4)cc3)cnc2C)cc(OC)c1OC | enzyme activity | inhibitor | – | 0.1 µM | inhibition | 0%
CCCS(=O)(=O)Nc1ccc(F)c(C(=O)c2c[nH]c3ncc(-c4ccc(Cl)cc4)cc23)c1F | enzyme activity | inhibitor | – | 1 µM | inhibition | < 10%
CCS(=O)(=O)c1cc2cc(C[C@](O)(CC(C)(C)c3ccc(F)cc3C(N)=O)C(F)(F)F)[nH]c2cn1 | cell-free assay | – | competition with immobilised ligand | 1 µM | remaining binding | 100%
CNCc1ccc(-c2cc(-c3nc(-c4ccc(S(=O)(=O)C(C)C)cc4)cnc3N)on2)cc1 | enzyme activity | inhibitor | – | 2 µM | inhibition | 8%
CC/C(=N\NC(=O)NCc1cccc(O)c1)c1ccc(O)c(C)c1O | enzyme activity | inhibitor | – | 0.1 µM | inhibition | -2.4%
COc1cc(Nc2cnc(C#N)c(O[C@H](C)CN(C)C)n2)ncc1-c1cnn(C)c1 | enzyme activity | inhibitor | radiometric | 1 µM | remaining activity | 104%
O=C1Nc2ccc(Cl)cc2C1=Cc1cc(Cl)c(O)c(Cl)c1 | cell-free assay | – | – | 0.5 µM | remaining signal | 82.8%
Cc1cc(NC(=O)c2cccc(S(F)(F)(F)(F)F)c2)cc(-n2ccn3nc(-c4cccnc4)cc23)c1 | cell-free assay | – | competition with immobilised ligand | 1 µM | remaining binding | 55.9%
O=C(Nc1cnn(-c2csc(C(=O)NC3COC3)c2)c1)Nc1c(F)cccc1Cl | enzyme activity | inhibitor | – | 5 µM | remaining activity | 49.1%
Cc1cc(NC(=O)c2cccc3cc(-c4cccc5[nH]nc(N)c45)ccc23)ccc1F | enzyme activity | inhibitor | – | 0.1 µM | activity vs control | 103%
Cn1c2c(c3ccc(Cl)c(Cl)c31)C(C#N)C1(CCNCC1)NC2=O (racemic) | thermal stability | – | DSF | 10 µM | ΔTm | 0.2 °C
CN(C)C1CCN(CC#Cc2nn(C3CCCC3)c3nc(NCc4ccccc4)ncc23)C1 (stereo not drawn) | enzyme activity | inhibitor | FRET | 1 µM | inhibition | 5%
N#CCCc1ccc2c(c1)-c1[nH]c3ccc([N+](=O)[O-])cc3c1CC(=O)N2 | cell-free assay | – | – | 0.5 µM | remaining signal | 93.1%
CCOCCn1cc(C(=O)Nc2ccc(-n3nc(-c4cccnc4)cc3C(F)(F)F)cn2)ccc1=O | cell-free assay | – | competition with immobilised ligand | 1 µM | remaining binding | 72%
COc1cc2ncnc(Nc3ccc(Oc4ccccc4)c(C)c3C)c2cc1OC | enzyme activity | inhibitor | – | 1 µM | inhibition | 2%
CC1=C(C#N)[C@@H](c2ccc3[nH]nc(C)c3c2)C(C#N)=C(c2ccc(Cl)cc2)N1 | cell-free assay | – | competition with immobilised ligand | 1 µM | remaining binding | 65.2%
COc1cc2c(N3CCN(C(=O)Nc4ccc(OC(C)C)cc4)CC3)ncnc2cc1OCCCN1CCCCC1 | cell-free assay | – | – | 0.5 µM | remaining signal | 105%
